# Laboratory results taken from ChEMBL document CHEMBL1152649, “Synthesis, cytotoxicity and human telomerase inhibition activities of a series of 1,2-heteroannelated anthraquinones and anthra[1,2-d]imidazole-6,11-dione homologues” (2009).
# Columns and labels:
# UACC-257 = test: Antiproliferative activity against human UACC257 cells assessed as cell growth at 10 uM; assay type: functional; conditions: read-out: Activity
# Procedure, shortened: (§1)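 NCI 60 cell line panel, single dose (10^-5 M), run per the Developmental Therapeutics Program protocol (one dose mean graph). Each result is the growth percentage of treated cells relative to untreated control cells.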
# SK-MEL-5 = test: Antiproliferative activity against human SK-MEL-5 cells assessed as cell growth at 10 uM; assay type: functional; conditions: read-out: Activity
# Procedure, shortened: (§2)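 NCI 60 cell line panel, single-dose screen (10^-5 M) run by the developmental therapeutics program protocol. Results are given as growth percent of treated cells relative to untreated control cells for each line.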
# [1] = target: Telomerase reverse transcriptase (Homo sapiens) (UniProt O14746); test: Inhibition of TERT in human H1299 cells assessed as residual transcriptional activity at 100 uM after 24 hrs by SEAP reporter gene assay; values are per cent of control
# TK-10 = test: Antiproliferative activity against human TK10 cells assessed as cell growth at 10 uM; assay type: functional; conditions: read-out: Activity; procedure, shortened: as §1
# SF-539 = test: Antiproliferative activity against human SF539 cells assessed as cell growth at 10 uM; assay type: functional; conditions: read-out: Activity; procedure, shortened: as §2
# OVCAR-3 = test: Antiproliferative activity against human OVCAR-3 cells assessed as cell growth at 10 uM; assay type: functional; conditions: read-out: Activity; procedure, shortened: as §2
# 786-0 = test: Antiproliferative activity against human 786-0 cells assessed as cell growth at 10 uM; assay type: functional; conditions: read-out: Activity; procedure, shortened: as §2
# HCC 2998 = test: Antiproliferative activity against human HCC2998 cells assessed as cell growth at 10 uM; assay type: functional; conditions: read-out: Activity; procedure, shortened: as §2
# Malme-3M = test: Antiproliferative activity against human MALME-3M cells assessed as cell growth at 10 uM; assay type: functional; conditions: read-out: Activity; procedure, shortened: as §2
# SK-MEL-28 = test: Antiproliferative activity against human SK-MEL-28 cells assessed as cell growth at 10 uM; assay type: functional; conditions: read-out: Activity; procedure, shortened: as §2
# LOX IMVI = test: Antiproliferative activity against human LOXIMVI cells assessed as cell growth at 10 uM; assay type: functional; conditions: read-out: Activity; procedure, shortened: as §2
# T47D = test: Antiproliferative activity against human T47D cells assessed as cell growth at 10 uM; assay type: functional; conditions: read-out: Activity; procedure, shortened: as §1
# K562 = test: Antiproliferative activity against human K562 cells assessed as cell growth at 10 uM; assay type: functional; conditions: read-out: Activity; procedure, shortened: as §2
# NCI-H226 = test: Antiproliferative activity against human NCI-H226 cells assessed as cell growth at 10 uM; assay type: functional; conditions: read-out: Activity; procedure, shortened: as §2
# COLO 205 = test: Antiproliferative activity against human COLO205 cells assessed as cell growth at 10 uM; assay type: functional; conditions: read-out: Activity; procedure, shortened: as §2
# A549 = test: Antiproliferative activity against human A549 cells assessed as cell growth at 10 uM; assay type: functional; conditions: read-out: Activity; procedure, shortened: as §2
# [2] = target: Telomerase reverse transcriptase (Homo sapiens) (UniProt O14746); test: Inhibition of TERT in human H1299 cells assessed as residual transcriptional activity at 10 uM after 24 hrs by SEAP reporter gene assay; values are per cent of control
# EKVX = test: Antiproliferative activity against human EKVX cells assessed as cell growth at 10 uM; assay type: functional; conditions: read-out: Activity; procedure, shortened: as §2
# CCRF-CEM = test: Antiproliferative activity against human CCRF-CEM cells assessed as cell growth at 10 uM; assay type: functional; conditions: read-out: Activity; procedure, shortened: as §2
# A498 = test: Antiproliferative activity against human A498 cells assessed as cell growth at 10 uM; assay type: functional; conditions: read-out: Activity; procedure, shortened: as §2
# DU-145 = test: Antiproliferative activity against human DU145 cells assessed as cell growth at 10 uM; assay type: functional; conditions: read-out: Activity; procedure, shortened: as §2
# SR = test: Antiproliferative activity against human SR cells assessed as cell growth at 10 uM; assay type: functional; conditions: read-out: Activity; procedure, shortened: as §1
# HCT-15 = test: Antiproliferative activity against human HCT15 cells assessed as cell growth at 10 uM; assay type: functional; conditions: read-out: Activity; procedure, shortened: as §2
# SK-MEL-2 = test: Antiproliferative activity against human SK-MEL-2 cells assessed as cell growth at 10 uM; assay type: functional; conditions: read-out: Activity; procedure, shortened: as §2
# SW-620 = test: Antiproliferative activity against human SW620 cells assessed as cell growth at 10 uM; assay type: functional; conditions: read-out: Activity; procedure, shortened: as §1
# SNB-75 = test: Antiproliferative activity against human SNB75 cells assessed as cell growth at 10 uM; assay type: functional; conditions: read-out: Activity; procedure, shortened: as §1
# UACC-62 = test: Antiproliferative activity against human UACC62 cells assessed as cell growth at 10 uM; assay type: functional; conditions: read-out: Activity; procedure, shortened: as §1
# OVCAR-4 = test: Antiproliferative activity against human OVCAR4 cells assessed as cell growth at 10 uM; assay type: functional; conditions: read-out: Activity; procedure, shortened: as §2
# NCI-H460 = test: Antiproliferative activity against human NCI-H460 cells assessed as cell growth at 10 uM; assay type: functional; conditions: read-out: Activity; procedure, shortened: as §2
# HOP-92 = test: Antiproliferative activity against human HOP92 cells assessed as cell growth at 10 uM; assay type: functional; conditions: read-out: Activity; procedure, shortened: as §2
# HCT-116 = test: Antiproliferative activity against human HCT116 cells assessed as cell growth at 10 uM; assay type: functional; conditions: read-out: Activity; procedure, shortened: as §2
# NCI-H23 = test: Antiproliferative activity against human NCI-H23 cells assessed as cell growth at 10 uM; assay type: functional; conditions: read-out: Activity; procedure, shortened: as §2
# UO-31 = test: Antiproliferative activity against human UO31 cells assessed as cell growth at 10 uM; assay type: functional; conditions: read-out: Activity; procedure, shortened: as §1
# PC-3 = test: Antiproliferative activity against human PC3 cells assessed as cell growth at 10 uM; assay type: functional; conditions: read-out: Activity; procedure, shortened: as §2
# OVCAR-5 = test: Antiproliferative activity against human OVCAR5 cells assessed as cell growth at 10 uM; assay type: functional; conditions: read-out: Activity; procedure, shortened: as §2
# KM12 = test: Antiproliferative activity against human KM12 cells assessed as cell growth at 10 uM; assay type: functional; conditions: read-out: Activity; procedure, shortened: as §2
# [3] = Cytotoxicity against human H1299 cells at 100 uM after 48 hrs by MTT assay; assay type: functional; conditions: NCI-H1299, 48 h
# Procedure, shortened: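 H1299 non-small cell lung cancer cells were grown in RPMI 1640 with 10% FBS, penicillin and streptomycin at 37 °C under 5% CO2. About 2 × 10³ cells per well were seeded and left 24 h. Compounds were dissolved fresh in DMSO, diluted into complete medium and applied for 48 h. MTT was then added for 4 h at 37 °C, followed by lysis buffer (20% SDS, 50% DMF) for 16 h, and absorbance was read at 550 nm.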
# [4] = Antiproliferative activity against human Hs 578T cells assessed as cell growth at 10 uM; assay type: functional; conditions: read-out: Activity; procedure, shortened: as §2
# M14 = test: Antiproliferative activity against human M14 cells assessed as cell growth at 10 uM; assay type: functional; conditions: read-out: Activity; procedure, shortened: as §2
# HOP-62 = test: Antiproliferative activity against human HOP62 cells assessed as cell growth at 10 uM; assay type: functional; conditions: read-out: Activity; procedure, shortened: as §2
# ACHN = test: Antiproliferative activity against human ACHN cells assessed as cell growth at 10 uM; assay type: functional; conditions: read-out: Activity; procedure, shortened: as §2
# SF-268 = test: Antiproliferative activity against human SF268 cells assessed as cell growth at 10 uM; assay type: functional; conditions: read-out: Activity; procedure, shortened: as §2
# OVCAR-8 = test: Antiproliferative activity against human OVCAR8 cells assessed as cell growth at 10 uM; assay type: functional; conditions: read-out: Activity; procedure, shortened: as §2
# NCI-H322M = test: Antiproliferative activity against human NCI-H322M cells assessed as cell growth at 10 uM; assay type: functional; conditions: read-out: Activity; procedure, shortened: as §2
# SN12C = test: Antiproliferative activity against human SN12C cells assessed as cell growth at 10 uM; assay type: functional; conditions: read-out: Activity; procedure, shortened: as §2
# SNB-19 = test: Antiproliferative activity against human SNB19 cells assessed as cell growth at 10 uM; assay type: functional; conditions: read-out: Activity; procedure, shortened: as §2
# HT-29 = test: Antiproliferative activity against human HT-29 cells assessed as cell growth at 10 uM; assay type: functional; conditions: read-out: Activity; procedure, shortened: as §2
# CAKI-1 = test: Antiproliferative activity against human Caki1 cells assessed as cell growth at 10 uM; assay type: functional; conditions: read-out: Activity; procedure, shortened: as §2
# Sequence of Telomerase reverse transcriptase (Homo sapiens) (O14746 whole entry): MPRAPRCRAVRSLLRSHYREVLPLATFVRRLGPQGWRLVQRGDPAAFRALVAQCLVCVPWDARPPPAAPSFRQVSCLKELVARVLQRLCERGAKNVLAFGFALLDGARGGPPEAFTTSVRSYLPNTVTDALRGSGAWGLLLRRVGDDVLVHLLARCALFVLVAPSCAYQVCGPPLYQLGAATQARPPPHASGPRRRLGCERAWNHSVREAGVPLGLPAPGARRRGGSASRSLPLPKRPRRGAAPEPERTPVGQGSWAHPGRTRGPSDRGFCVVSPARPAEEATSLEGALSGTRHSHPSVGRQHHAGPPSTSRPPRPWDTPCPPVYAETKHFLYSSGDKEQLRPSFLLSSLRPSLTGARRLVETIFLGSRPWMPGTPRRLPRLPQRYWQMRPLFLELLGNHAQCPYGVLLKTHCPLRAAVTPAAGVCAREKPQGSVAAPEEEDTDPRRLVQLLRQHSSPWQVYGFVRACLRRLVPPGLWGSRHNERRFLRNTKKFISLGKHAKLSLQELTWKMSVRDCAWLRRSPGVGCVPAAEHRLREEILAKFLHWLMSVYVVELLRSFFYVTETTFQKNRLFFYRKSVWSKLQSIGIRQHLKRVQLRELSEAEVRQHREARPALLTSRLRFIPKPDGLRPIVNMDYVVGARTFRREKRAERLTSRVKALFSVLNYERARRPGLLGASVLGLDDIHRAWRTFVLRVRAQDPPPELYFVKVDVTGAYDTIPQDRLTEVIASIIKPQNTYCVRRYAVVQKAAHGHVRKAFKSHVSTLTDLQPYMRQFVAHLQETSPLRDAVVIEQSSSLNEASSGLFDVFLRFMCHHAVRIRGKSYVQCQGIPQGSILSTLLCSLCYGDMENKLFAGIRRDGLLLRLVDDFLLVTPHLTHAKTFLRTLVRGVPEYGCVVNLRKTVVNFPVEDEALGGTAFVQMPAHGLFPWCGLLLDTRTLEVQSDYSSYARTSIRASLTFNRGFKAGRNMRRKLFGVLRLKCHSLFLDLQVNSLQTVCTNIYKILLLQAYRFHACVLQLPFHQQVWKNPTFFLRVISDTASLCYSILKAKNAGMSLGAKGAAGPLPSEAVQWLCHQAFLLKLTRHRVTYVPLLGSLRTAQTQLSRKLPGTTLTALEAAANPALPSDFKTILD
compound,measurement,setting,value
CCc1nc2ccc3c(c2[nH]1)C(=O)c1ccccc1C3=O,growth at 10 µM,UACC-257,39.7%
same,growth at 10 µM,SK-MEL-5,60.8%
same,residual activity,[1],25%
same,growth at 10 µM,TK-10,33.8%
same,growth at 10 µM,SF-539,83.2%
same,growth at 10 µM,OVCAR-3,78.2%
same,growth at 10 µM,786-0,76.6%
same,growth at 10 µM,HCC 2998,67.7%
same,growth at 10 µM,Malme-3M,56.9%
same,growth at 10 µM,SK-MEL-28,86.8%
same,growth at 10 µM,LOX IMVI,40%
same,growth at 10 µM,T47D,63%
same,growth at 10 µM,K562,64.4%
same,growth at 10 µM,NCI-H226,75.9%
same,growth at 10 µM,COLO 205,69.7%
same,growth at 10 µM,A549,68.2%
same,residual activity,[2],59%
same,growth at 10 µM,EKVX,52.3%
same,growth at 10 µM,CCRF-CEM,45.4%
same,growth at 10 µM,A498,28.9%
same,growth at 10 µM,DU-145,61.6%
same,growth at 10 µM,SR,52.5%
same,growth at 10 µM,HCT-15,42.2%
same,growth at 10 µM,SK-MEL-2,40.1%
same,growth at 10 µM,SW-620,73.1%
same,growth at 10 µM,SNB-75,55.1%
same,growth at 10 µM,UACC-62,51.4%
same,growth at 10 µM,OVCAR-4,48.8%
same,growth at 10 µM,NCI-H460,59.8%
same,growth at 10 µM,HOP-92,41.4%
same,growth at 10 µM,HCT-116,47.6%
same,growth at 10 µM,NCI-H23,71.4%
same,growth at 10 µM,UO-31,23.9%
same,growth at 10 µM,PC-3,48.5%
same,growth at 10 µM,OVCAR-5,102%
same,growth at 10 µM,KM12,72.9%
same,viability at 100 µM,[3],37%
same,growth at 10 µM,[4],-18.6%
same,growth at 10 µM,M14,60.1%
same,growth at 10 µM,HOP-62,97.7%
same,growth at 10 µM,ACHN,25%
same,growth at 10 µM,SF-268,80.4%
same,growth at 10 µM,OVCAR-8,72.9%
same,growth at 10 µM,NCI-H322M,31.4%
same,growth at 10 µM,SN12C,68.5%
same,growth at 10 µM,SNB-19,74.9%
same,growth at 10 µM,HT-29,64.5%
O=C1c2ccccc2C(=O)c2c1ccc1nc(-c3ccc4c(c3)OCO4)[nH]c21,growth at 10 µM,UACC-257,117%
same,growth at 10 µM,SK-MEL-5,98.7%
same,residual activity,[1],34%
same,growth at 10 µM,SF-539,108%
same,growth at 10 µM,CAKI-1,114%
same,growth at 10 µM,OVCAR-3,107%
same,growth at 10 µM,786-0,107%
same,growth at 10 µM,HCC 2998,85.7%
same,growth at 10 µM,SK-MEL-28,116%
same,growth at 10 µM,LOX IMVI,99.6%
same,growth at 10 µM,T47D,107%
same,growth at 10 µM,K562,80.6%
same,growth at 10 µM,NCI-H226,97%
same,growth at 10 µM,COLO 205,126%
same,growth at 10 µM,A549,102%
same,residual activity,[2],61%
same,growth at 10 µM,EKVX,94.2%
same,growth at 10 µM,CCRF-CEM,99.6%
same,growth at 10 µM,A498,91.7%
same,growth at 10 µM,DU-145,107%
same,growth at 10 µM,SR,91.7%
same,growth at 10 µM,HCT-15,106%
same,growth at 10 µM,SK-MEL-2,41.5%
same,growth at 10 µM,SW-620,91.9%
same,growth at 10 µM,SNB-75,102%
same,growth at 10 µM,UACC-62,98.1%
same,growth at 10 µM,OVCAR-4,101%
same,growth at 10 µM,NCI-H460,109%
same,growth at 10 µM,HOP-92,65.3%
same,growth at 10 µM,HCT-116,116%
same,growth at 10 µM,NCI-H23,94.3%
same,growth at 10 µM,UO-31,73.4%
same,growth at 10 µM,PC-3,107%
same,growth at 10 µM,OVCAR-5,111%
same,growth at 10 µM,KM12,97.8%
same,viability at 100 µM,[3],40%
same,growth at 10 µM,[4],106%
same,growth at 10 µM,M14,120%
same,growth at 10 µM,HOP-62,114%
same,growth at 10 µM,ACHN,104%
same,growth at 10 µM,SF-268,100%
same,growth at 10 µM,OVCAR-8,96.5%
same,growth at 10 µM,NCI-H322M,150%
same,growth at 10 µM,SN12C,101%
same,growth at 10 µM,SNB-19,121%
same,growth at 10 µM,HT-29,95.8%
